Laboratory results as given in ChEMBL document CHEMBL1137338, “Effects of substitution on 9-(3-bromo-4-fluorophenyl)-5,9-dihydro-3H,4H-2,6-dioxa-4- azacyclopenta[b]naphthalene-1,8-dione, a dihydropyridine ATP-sensitive potassium channel opener” (J Med Chem, 2006).

What was measured:
[1] = target: T1, Sulfonylurea receptor 2, Kir6.2 (Homo sapiens, UniProt O60706+Q14654); test: Activity against pig bladder KATP channel opening assessed as ability to relax spontaneous bladder contraction; format: functional, Sus scrofa; details: target entry is the homologue from another species
Method in brief: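 Spontaneously contracting detrusor strips were taken from near the trigonal region of Landrace pig bladder. Increasing concentrations of test agent were applied, and the reduction in area under the curve (AUC) of the spontaneous contractions was measured.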

[2] = target: T1, Sulfonylurea receptor 2, Kir6.2; test: (§1) Ability to open human urinary bladder Kir6.2 channel containing SUR2B in Ltk cells by FLIPR assay; format: functional, cell-based
Method in brief: (§2)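 Ltk- cells stably transfected with the Kir6.2/SUR2B exon 17- splice variant. Membrane potential was followed with DiBAC dye in a 96-well cell-based kinetic fluorescence (FLIPR) assay. The highest concentration tested was 10 µM. Each compound's maximal fluorescence response was expressed as % of the response to the reference opener.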

[3] = target: T1, Sulfonylurea receptor 2, Kir6.2; test: (§3) Activity against pig bladder KATP channel opening assessed as ability to relax field-stimulated pig detrusor; format: functional, Sus scrofa; details: target entry is the homologue from another species
[4] = target: T2, Sulfonylurea receptor 2, Kir6.2 (Homo sapiens) (UniProt Q14654+O60706); test: Activity against pig bladder KATP channel opening assessed as ability to relax spontaneous bladder contraction relative to P1075; format: functional; details: Sus scrofa; target entry is the homologue from another species
[5] = target: T2, Sulfonylurea receptor 2, Kir6.2 (Homo sapiens); test: Ability to open human urinary bladder Kir6.2 containing SUR2B in Ltk cells by FLIPR assay relative to P1075; format: functional, cell-based; method in brief: as §2
[6] = target: T2, Sulfonylurea receptor 2, Kir6.2 (Homo sapiens); test: Activity against pig bladder KATP channel opening assessed as ability to relax field-stimulated pig detrusor relative to P1075; format: functional; details: Sus scrofa; target entry is the homologue from another species
[7] = target: T2, Sulfonylurea receptor 2, Kir6.2 (Homo sapiens); test: as §1; format: functional, cell-based; details: filed as partial agonist; method in brief: as §2
[8] = target: T2, Sulfonylurea receptor 2, Kir6.2 (Homo sapiens); test: as §3; format: functional; details: Sus scrofa; filed as agonist; target entry is the homologue from another species
Rattus norvegicus [9] = test: Activity against spontaneous myogenic bladder contraction in partial outlet obstructed rat measured as reduction in AUC at 0.3 umol/kg, iv; format: functional; set-up: scale not given: the % may be the effect or the level left
Rattus norvegicus [10] = test: Activity against spontaneous myogenic bladder contraction in partial outlet obstructed rat measured as reduction in MAP at 0.1 umol/kg, iv; format: functional; set-up: scale not given: the % may be the effect or the level left
Rattus norvegicus [11] = test: Activity against volume-induced reflex neurogenic bladder contraction in urethral ligated rat measured as reduction in MAP at 0.3 umol/kg, iv; format: functional, Urinary bladder; set-up: scale not given: the % may be the effect or the level left
Rattus norvegicus [12] = test: Activity against volume-induced reflex neurogenic bladder contraction in urethral ligated rat measured as reduction in AUC at 0.3 umol/kg, iv; format: functional, Urinary bladder; set-up: scale not given: the % may be the effect or the level left
Rattus norvegicus [13] = test: Activity against spontaneous myogenic bladder contraction in partial outlet obstructed rat measured as reduction in AUC at 0.1 umol/kg, iv; format: functional; set-up: scale not given: the % may be the effect or the level left
Rattus norvegicus [14] = test: Activity against spontaneous myogenic bladder contraction in partial outlet obstructed rat measured as reduction in MAP at 0.03 umol/kg, iv; format: functional; set-up: scale not given: the % may be the effect or the level left
Rattus norvegicus [15] = test: Activity against volume-induced reflex neurogenic bladder contraction in urethral ligated rat measured as reduction in AUC at 1 umol/kg, iv; format: functional, Urinary bladder; set-up: scale not given: the % may be the effect or the level left
Rattus norvegicus [16] = test: Activity against spontaneous myogenic bladder contraction in partial outlet obstructed rat measured as reduction in MAP at 0.3 umol/kg, iv; format: functional; set-up: scale not given: the % may be the effect or the level left
Rattus norvegicus [17] = test: Activity against volume-induced reflex neurogenic bladder contraction in urethral ligated rat measured as reduction in MAP at 3 umol/kg, iv; format: functional, Urinary bladder; set-up: scale not given: the % may be the effect or the level left
Rattus norvegicus [18] = test: Activity against spontaneous myogenic bladder contraction in partial outlet obstructed rat measured as reduction in AUC at 1 umol/kg, iv; format: functional; set-up: scale not given: the % may be the effect or the level left
Rattus norvegicus [19] = test: Activity against volume-induced reflex neurogenic bladder contraction in urethral ligated rat measured as reduction in MAP at 1 umol/kg, iv; format: functional, Urinary bladder; set-up: scale not given: the % may be the effect or the level left
Rattus norvegicus [20] = test: Activity against volume-induced reflex neurogenic bladder contraction in urethral ligated rat measured as reduction in AUC at 3 umol/kg, iv; format: functional, Urinary bladder; set-up: scale not given: the % may be the effect or the level left
Rattus norvegicus [21] = test: Activity against spontaneous myogenic bladder contraction in partial outlet obstructed rat measured as reduction in MAP at 1 umol/kg, iv; format: functional; set-up: scale not given: the % may be the effect or the level left
Rattus norvegicus [22] = test: Activity against spontaneous myogenic bladder contraction in partial outlet obstructed rat measured as reduction in AUC at 0.03 umol/kg, iv; format: functional; set-up: scale not given: the % may be the effect or the level left

T1 sequence (Q14654 whole entry): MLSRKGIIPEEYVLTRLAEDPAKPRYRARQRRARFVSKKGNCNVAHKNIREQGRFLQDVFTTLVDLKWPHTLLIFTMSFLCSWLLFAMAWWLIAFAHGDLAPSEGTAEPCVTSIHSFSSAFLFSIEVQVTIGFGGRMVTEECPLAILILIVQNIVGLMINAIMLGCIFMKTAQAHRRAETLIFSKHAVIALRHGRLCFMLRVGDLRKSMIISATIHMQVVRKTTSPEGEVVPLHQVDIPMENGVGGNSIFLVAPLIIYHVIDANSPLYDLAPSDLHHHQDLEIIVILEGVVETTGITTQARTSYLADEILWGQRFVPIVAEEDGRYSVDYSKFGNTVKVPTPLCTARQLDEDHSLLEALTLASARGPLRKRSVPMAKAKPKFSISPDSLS
T1 sequence (O60706 whole entry): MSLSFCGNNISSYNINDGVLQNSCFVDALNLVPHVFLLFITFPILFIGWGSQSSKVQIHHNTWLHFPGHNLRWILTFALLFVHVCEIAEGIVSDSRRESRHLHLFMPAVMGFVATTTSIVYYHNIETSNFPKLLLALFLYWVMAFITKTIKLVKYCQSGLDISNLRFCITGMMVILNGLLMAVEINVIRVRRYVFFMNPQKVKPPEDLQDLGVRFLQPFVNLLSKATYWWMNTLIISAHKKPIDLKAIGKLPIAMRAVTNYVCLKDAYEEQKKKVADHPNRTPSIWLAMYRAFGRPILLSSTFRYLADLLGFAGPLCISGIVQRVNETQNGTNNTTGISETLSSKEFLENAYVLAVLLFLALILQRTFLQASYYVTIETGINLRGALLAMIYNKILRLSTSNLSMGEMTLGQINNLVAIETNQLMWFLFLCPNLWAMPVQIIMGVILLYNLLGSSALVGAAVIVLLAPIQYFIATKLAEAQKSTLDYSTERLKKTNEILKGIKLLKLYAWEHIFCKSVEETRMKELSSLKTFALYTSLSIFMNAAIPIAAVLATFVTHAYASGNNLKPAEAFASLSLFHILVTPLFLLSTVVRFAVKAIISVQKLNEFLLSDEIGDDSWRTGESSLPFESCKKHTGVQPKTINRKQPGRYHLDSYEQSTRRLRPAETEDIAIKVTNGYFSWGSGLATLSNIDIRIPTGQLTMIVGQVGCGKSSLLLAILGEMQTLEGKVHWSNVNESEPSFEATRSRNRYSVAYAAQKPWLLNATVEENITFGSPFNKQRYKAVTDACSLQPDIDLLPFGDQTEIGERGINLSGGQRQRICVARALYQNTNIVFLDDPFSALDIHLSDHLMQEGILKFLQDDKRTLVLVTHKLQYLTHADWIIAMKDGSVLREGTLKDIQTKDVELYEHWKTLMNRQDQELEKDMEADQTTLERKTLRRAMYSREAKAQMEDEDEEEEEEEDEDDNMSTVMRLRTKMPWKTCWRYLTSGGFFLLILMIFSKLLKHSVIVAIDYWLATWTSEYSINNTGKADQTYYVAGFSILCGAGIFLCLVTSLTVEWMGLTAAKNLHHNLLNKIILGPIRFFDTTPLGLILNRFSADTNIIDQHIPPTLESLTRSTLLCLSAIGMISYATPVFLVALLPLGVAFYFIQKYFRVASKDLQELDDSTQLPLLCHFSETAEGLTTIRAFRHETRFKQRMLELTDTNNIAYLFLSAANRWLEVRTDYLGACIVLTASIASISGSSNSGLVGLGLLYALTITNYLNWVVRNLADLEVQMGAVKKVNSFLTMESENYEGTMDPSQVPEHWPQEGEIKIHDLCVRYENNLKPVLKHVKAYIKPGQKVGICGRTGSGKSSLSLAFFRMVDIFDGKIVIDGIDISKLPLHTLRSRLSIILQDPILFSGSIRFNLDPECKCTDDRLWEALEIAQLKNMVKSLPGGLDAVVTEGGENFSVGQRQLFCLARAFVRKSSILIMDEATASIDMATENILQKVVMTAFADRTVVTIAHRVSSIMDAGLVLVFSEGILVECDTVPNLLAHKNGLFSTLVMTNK

CCC(C)(C)NC(=NC#N)Nc1cccnc1
EC50 [1]: 21.9 nM
EC50 [2]: 52.5 nM
EC50 [3]: 85.1 nM

CCc1cc(C#N)ccc1Nc1c(N[C@H](C)C(C)(C)C)c(=O)c1=O
Efficacy [4]: 100%
EC50 [1]: 102 nM
EC50 [2]: 2340 nM
Efficacy [5]: 71%
EC50 [3]: 676 nM
Efficacy [6]: 94%

O=C1COCC2=C1[C@@H](c1ccc(F)c(Br)c1)C1=C(COC1=O)N2
EC50 [2]: 63.1 nM
Efficacy [5]: 107%
EC50 [3]: 589 nM
Efficacy [6]: 95%

O=C1COCC2=C1C(c1ccc(F)c(Br)c1)C1=C(O)COCC1=N2 (centres undefined)
EC50 [2]: 27.5 nM
Efficacy [5]: 87%
EC50 [3]: 126 nM
Efficacy [6]: 97%

CCC(C)(C)/N=C(\NC#N)Nc1cccnc1
Efficacy [4]: 100%
Efficacy [5]: 101%
Efficacy [6]: 99%

C[C@](O)(C(=O)Nc1ccc(C(=O)c2ccccc2)cc1)C(F)(F)F
Efficacy [4]: 100%
Efficacy [5]: 100%
Efficacy [6]: 99%

CCC[C@H]1OC(O)=C2C1=NC1=C(C(=O)COC1)[C@H]2c1ccc(F)c(Br)c1 (racemic)
Activity [7]: Partial agonist
Efficacy [5]: 36%
Activity [8]: Agonist
Efficacy [6]: 90%

CC[C@H]1OC(O)=C2C1=NC1=C(C(=O)COC1)[C@H]2c1ccc(F)c(Br)c1 (racemic)
Activity [7]: Partial agonist
Efficacy [5]: 40%
Activity [8]: Agonist
Efficacy [6]: 88%

CC[C@H]1OCC(O)=C2C1=NC1=C(C(=O)COC1)[C@H]2c1ccc(Cl)c(Cl)c1 (racemic)
Activity [7]: Partial agonist
Efficacy [5]: 58%

CC[C@H]1OCC(O)=C2C1=NC1=C(C(=O)COC1)[C@H]2c1ccc(F)c(Br)c1 (racemic)
Activity [7]: Partial agonist
Efficacy [5]: 30%

CC[C@H]1OCC(O)=C2C1=NC1=C(C(=O)COC1)[C@H]2c1ccc(F)c(Cl)c1 (racemic)
Activity [7]: Partial agonist
Efficacy [5]: 30%

CC(C)[C@@H]1OC(O)=C2C1=NC1=C(C(=O)COC1)[C@H]2c1ccc(F)c(Br)c1 (relative stereo)
EC50 [2]: > 10000 nM
EC50 [3]: 1200 nM
Efficacy [6]: 97%

CC(C)C[C@@H]1OC(O)=C2C1=NC1=C(C(=O)COC1)[C@H]2c1ccc(F)c(Br)c1 (relative stereo)
EC50 [2]: 27.5 nM
Efficacy [5]: 83%
EC50 [3]: 129 nM
Efficacy [6]: 74%

O=C1COCC2=C1[C@@H](c1ccc(F)c(Br)c1)C1=C(O)O[C@@H](c3ccccc3)C1=N2 (relative stereo)
EC50 [2]: 257 nM
Efficacy [5]: 68%
EC50 [3]: 1290 nM
Efficacy [6]: 91%

CC[C@H]1OC(O)=C2C1=NC1=C(C(=O)CSC1)[C@H]2c1ccc(F)c(Br)c1 (relative stereo)
Activity [7]: Partial agonist
Efficacy [5]: 15%
Activity [8]: Agonist
Efficacy [6]: 100%

CC1(C)Oc2ccc(C#N)cc2[C@H](N2CCCC2=O)[C@H]1O (single isomer, unassigned)
Efficacy [4]: 100%
Efficacy [5]: 83%
Efficacy [6]: 99%

O=C1COCC2=C1C(c1ccc(F)c(Br)c1)C1=C(O)OCC1=N2 (stereo in doubt; 6b) [listing 1 of 2 here]
EC50 [1]: 0.676 nM
EC50 [2]: 37.2 nM
EC50 [3]: 214 nM

O=C1COCC2=C1C(c1ccc(F)c(Br)c1)C1=C(O)OCC1=N2 (stereo in doubt; 6b) [listing 2 of 2 here]
Efficacy [4]: 100%
Efficacy [5]: 101%
Efficacy [6]: 88%

C[C@@H]1OCC2=C(C1=O)[C@@H](c1ccc(F)c(Br)c1)C1=C(O)OCC1=N2 (stereo in doubt; 7a)
Activity [7]: Partial agonist
Efficacy [5]: 17%

C[C@@H]1OCC2=C(C1=O)[C@H](c1ccc(F)c(Br)c1)C1=C(O)OCC1=N2 (stereo in doubt; 8a)
Activity [7]: Partial agonist
Efficacy [5]: 15%

C[C@@H]1OCC2=C(C1=O)[C@H](c1ccc(F)c(Br)c1)C1=C(O)OCC1=N2 (stereo in doubt; 8b)
Activity [7]: Partial agonist
Efficacy [5]: 16%

CC[C@H]1OC(O)=C2C1=NC1=C(C(=O)COC1)[C@H]2c1ccc(F)c(Br)c1 (stereo in doubt; 21b) [listing 1 of 2 here]
EC50 [1]: 19.1 nM
EC50 [2]: 170 nM
EC50 [3]: 282 nM

CC[C@H]1OC(O)=C2C1=NC1=C(C(=O)COC1)[C@H]2c1ccc(F)c(Br)c1 (stereo in doubt; 21b) [listing 2 of 2 here]
Efficacy [4]: 96%
Activity [7]: Partial agonist
Efficacy [5]: 46%
Efficacy [6]: 77%

CCC[C@H]1OC(O)=C2C1=NC1=C(C(=O)COC1)[C@H]2c1ccc(F)c(Br)c1 (stereo in doubt; 23b) [listing 1 of 2 here]
Activity (Rattus norvegicus [9]): 46.7%
Activity (Rattus norvegicus [10]): 9.6%
Activity (Rattus norvegicus [11]): 22.6%
Activity (Rattus norvegicus [12]): 16%
EC50 [1]: 28.8 nM
Activity (Rattus norvegicus [13]): 19.1%
Activity (Rattus norvegicus [14]): 5.1%
Activity (Rattus norvegicus [15]): 31.9%
EC50 [2]: 27.5 nM
Activity (Rattus norvegicus [16]): 23.6%
Activity (Rattus norvegicus [17]): 49.7%
Activity (Rattus norvegicus [18]): 93.1%
Activity (Rattus norvegicus [19]): 43.8%
EC50 [3]: 513 nM
Activity (Rattus norvegicus [20]): 37.4%
Activity (Rattus norvegicus [21]): 40.7%
Activity (Rattus norvegicus [22]): 4.2%

CCC[C@H]1OC(O)=C2C1=NC1=C(C(=O)COC1)[C@H]2c1ccc(F)c(Br)c1 (stereo in doubt; 23b) [listing 2 of 2 here]
Efficacy [4]: 99%
Activity [7]: Partial agonist
Efficacy [5]: 45%
Efficacy [6]: 34%

CCCC[C@H]1OC(O)=C2C1=NC1=C(C(=O)COC1)[C@H]2c1ccc(F)c(Br)c1 (stereo in doubt; 29b) [listing 1 of 2 here]
EC50 [1]: 331 nM
EC50 [2]: 851 nM
EC50 [3]: 1660 nM

CCCC[C@H]1OC(O)=C2C1=NC1=C(C(=O)COC1)[C@H]2c1ccc(F)c(Br)c1 (stereo in doubt; 29b) [listing 2 of 2 here]
Efficacy [4]: 100%
Efficacy [5]: 68%
Efficacy [6]: 51%

CC[C@H]1OC(O)=C2C1=NC1=C(C(=O)C(C)(C)OC1)[C@H]2c1ccc(F)c(Br)c1 (stereo in doubt; 36b)
Activity [7]: Partial agonist
Efficacy [5]: 34%

CCC[C@H]1OC(O)=C2C1=NC1=C(C(=O)COC1)[C@H]2c1ccc(F)c(Cl)c1 (stereo in doubt; 39b)
Activity [7]: Partial agonist
Efficacy [5]: 39%
Efficacy [6]: 66%

CCC[C@H]1OC(O)=C2C1=NC1=C(C(=O)COC1)[C@H]2c1ccc(F)c(I)c1 (stereo in doubt; 41b)
EC50 [2]: 26.9 nM
EC50 [3]: 229 nM

CC[C@H]1OCC(O)=C2C1=NC1=C(C(=O)COC1)[C@H]2c1ccc(F)c(Br)c1 (stereo in doubt; 71a) [listing 1 of 2 here]
EC50 [1]: 129 nM
EC50 [2]: 170 nM
EC50 [3]: 2040 nM

CC[C@H]1OCC(O)=C2C1=NC1=C(C(=O)COC1)[C@H]2c1ccc(F)c(Br)c1 (stereo in doubt; 71a) [listing 2 of 2 here]
Efficacy [4]: 98%
Activity [7]: Partial agonist
Efficacy [5]: 40%
Efficacy [6]: 54%

CC[C@H]1OCC(O)=C2C1=NC1=C(C(=O)COC1)[C@H]2c1ccc(Cl)c(Cl)c1 (stereo in doubt; 74b) [listing 1 of 2 here]
EC50 [1]: 55 nM
EC50 [2]: 170 nM
EC50 [3]: 2290 nM

CC[C@H]1OCC(O)=C2C1=NC1=C(C(=O)COC1)[C@H]2c1ccc(Cl)c(Cl)c1 (stereo in doubt; 74b) [listing 2 of 2 here]
Efficacy [4]: 92%
Activity [7]: Partial agonist
Efficacy [5]: 57%
Efficacy [6]: 41%

CC[C@H]1OCC(O)=C2C1=NC1=C(C(=O)COC1)[C@H]2c1ccc(Br)c(Cl)c1 (stereo in doubt; 76b) [listing 1 of 2 here]
EC50 [1]: 245 nM
EC50 [2]: 245 nM
EC50 [3]: 13500 nM

CC[C@H]1OCC(O)=C2C1=NC1=C(C(=O)COC1)[C@H]2c1ccc(Br)c(Cl)c1 (stereo in doubt; 76b) [listing 2 of 2 here]
Efficacy [4]: 97%
Activity [7]: Partial agonist
Efficacy [5]: 37%
Efficacy [6]: 38%
